Compound activity deposited in PubChem BioAssay by several laboratories.
NF-kB expr up = activators of NF-kB expression in neurons, primary screen, cell-based, HTS; fold change at 12.5 µM; 190,000 tested, 1.6% active; human neuronal cells, NF-kB reporter expression; active compounds read high; in the data active means fold change above about 3.3
STAT1 inh = STAT1 signaling inhibitors, primary screen, cell-based, HTS, luciferase reporter; NIH 3T3 STAT1-luciferase reporter, IFN-gamma, luminescence; inhibition, % at 5.5 µM; 200,000 tested, 0.35% active;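 active means inhibition above a set limit, the mean inhibition across all tested compounds plus 3 SD, cut at about 34% in these data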
STAT3 act = IL-6 driven STAT3 reporter potentiators, primary screen, U3A cells, luciferase, luminescence, MLSCN library. AID 871, 2007. 190,000 tested, 0.91% active. IL-6 STAT3-luciferase reporter; 100% = signal with IL-6 EC80 alone. activation (% of control), % at 5.6 µM;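 active means activation above the screen-wide mean of compound activation plus 3 SD, cut at about 130% in these data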
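Test system: human U3A cells carrying STAT3-luciferase construct; control set: IL-6-only wells as 100% reference; timing: compound pre-incubation 1 h before IL-6, then 6 h stimulation at 37 °C; also added: IL-6 stimulus at 33 ng/mL final; evaluation: % activation versus median of IL-6-stimulated wells; detection: reporter luminescence signal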
STAT1 act = STAT1 signaling activators, primary screen, cell-based, HTS, luciferase reporter. AID 932, 2007. activation (% of control), % at 5.5 µM. NIH 3T3 STAT1-luciferase reporter, IFN-gamma, luminescence; 100% = IFN-gamma alone, no compound. 200,000 tested, 2.6% active;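 active means activation above the screen-wide mean activation plus 3 SD, cut at about 130% in these data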
APP 5'UTR act = activators of APP 5'UTR luciferase reporter, primary screen, SH-SY5Y cells; SH-SY5Y APP 5'UTR luciferase reporter, luminescence; zero percent = DMSO vehicle wells; activation, % at 2 µM; 190,000 tested, 1% active;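 active means activation above a set limit, based on mean plus 3 SD of controls, cut at about 140% in these data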
STAT3 blocker = IL-6 driven STAT3 reporter inhibitors, primary screen, U3A cells, luciferase, luminescence, MLSCN library. IL-6 STAT3-luciferase reporter; host cell line lacks STAT1. AID 862, 2007. 190,000 tested, 0.89% active. inhibition, % at 5.5 µM;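 active means inhibition above the mean inhibition across all screened compounds plus 3 SD, cut at about 44% in these data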
STAT1 activ conf = STAT1 signaling activators, confirmation, cell-based, HTS, luciferase reporter; activation (% of control), % at 5.7 µM; AID 1262, 2008; 1,200 tested, 97% active; shares compounds with STAT1 act; NIH 3T3 STAT1-luciferase reporter, IFN-gamma potentiation, luminescence; 100% = IFN-gamma EC80 alone, no compound;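 active means activation above a set limit carried over from the earlier primary STAT1 screen, cut at about 140% in these data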
NFkB act STAT1ct = NF-kB reporter activators, TNF-alpha stimulated, counter-screen for STAT1 activator project, cell-based, HEK293T, luciferase luminescence. shares compounds with STAT1 act. 100% = TNF-alpha with vehicle only. 1,200 tested, 43% active. activation (% of control), % at 5.7 µM;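 active means activation above the mean of solvent-only control wells plus 3 SD, set per campaign, cut at about 130% in these data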;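 further: TNF-alpha given at a submaximal dose yielding about 80% of full reporter signal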
STAT3 act STAT1c = STAT3 reporter activation by STAT1 hits, confirmation, counter-screen for STAT1 activator project, U3A cells, luciferase, luminescence. shares compounds with STAT1 act. IL-6; cells lack STAT1; 100 = IL-6 alone, no compound effect. activation (% of control), % at 5.7 µM. 1,200 tested, 46% active. AID 1316, 2008;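 active means activation above the solvent-only control well mean plus 3 SD, set per plate batch, cut at about 110% in these data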;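 further: higher means more STAT3 reporter activation so hits are non-selective activators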
Each line names hits and unclear results; the compound was inactive in the other large screens (follow-up assays come after a bar, where shown). In the library only some 4.9% were active in any assay of this set; here they are far more common.

CN=C1CC(SC)=C1c1ccc(C)cc1	none
CC(=O)C(/C=N/c1cc(-c2ccc(C)cc2)nn1-c1ccccc1)=C(\C)O	STAT1 act 159.0 | STAT1 activ conf 160.7 | NFkB act STAT1ct inactive | STAT3 act STAT1c inactive
O=C(OCc1nc2ccccc2s1)c1ccc(Br)o1	none
NC(=O)c1sc2nc3c(c(-c4ccco4)c2c1N)CCC3	none
COC(=O)c1ccc(-c2ccc(Cl)cc2)nc1C	NF-kB expr up 5.9, STAT1 act 186, APP 5'UTR act 179 | STAT1 activ conf 241 | NFkB act STAT1ct 136 | STAT3 act STAT1c 111
CN(C)c1ccc(/C=N/N=C/c2ccccc2O)cc1	NF-kB expr up 3.6, STAT1 act 156, APP 5'UTR act 165 | STAT1 activ conf 208 | NFkB act STAT1ct inactive | STAT3 act STAT1c inactive
Cc1ccc2cc3cc(C(=O)N4CCCCC4C)oc3nc2c1 (stereo unspecified)	NF-kB expr up 3.5, STAT1 act 166, APP 5'UTR act 197 | STAT1 activ conf 216 | NFkB act STAT1ct 136 | STAT3 act STAT1c inactive
Cc1cc2c(cc1C)C(c1ccsc1)CC(=O)N2 (stereo unspecified)	none
COc1ccc(Nc2nc(-c3cccs3)cs2)c(OC)c1	NF-kB expr up 7, STAT1 act 164 | STAT1 activ conf 216 | NFkB act STAT1ct 139 | STAT3 act STAT1c 118
Clc1ccc(-c2cn3c(n2)SCC3)cc1	NF-kB expr up 4.76, STAT1 act 158.4, APP 5'UTR act 153.1 | STAT1 activ conf 182.7 | NFkB act STAT1ct 137.1 | STAT3 act STAT1c 122.2
CNC(=S)N/N=C/c1ccc(OCC(=O)Nc2c(C)cc(C)cc2C)c(OC)c1	none
Cc1ccc(COc2ccc(/C=N/O)cc2)cc1	NF-kB expr up 6.3, STAT1 act 176 | STAT1 activ conf 203 | NFkB act STAT1ct 136 | STAT3 act STAT1c 129
C=CCn1c(=O)c(C(=O)Nc2ccccc2S(N)(=O)=O)c(O)c2ccccc21	STAT1 act 171 | STAT1 activ conf 187 | NFkB act STAT1ct inactive | STAT3 act STAT1c 146
Cc1ccc2nc(NC(=O)CCn3cccc3)sc2c1	STAT1 act 152 | STAT1 activ conf 141 | NFkB act STAT1ct inactive | STAT3 act STAT1c inactive
Cc1ccc(S(=O)(=O)N(c2nc(N(C)C)nc(N(C)C)n2)n2cnnc2)cc1	none
O=[N+]([O-])c1ccc2nc(-c3ccc(Cl)cc3)[nH]c2c1	STAT1 act 155, APP 5'UTR act 156 | STAT1 activ conf 206 | NFkB act STAT1ct inactive | STAT3 act STAT1c inactive
CCOC(=O)c1c(C)[nH]c(C(=O)COC(=O)[C@H](C)NC(=O)c2ccccc2Cl)c1C	none
O=C(Nc1nc(-c2ccc(Cl)cc2Cl)cs1)c1ccc(OCC2CCCO2)cc1 (stereo unspecified)	none
C#CCn1c(=NC(=O)c2cc(-c3cccs3)nc3ccccc23)sc2cc(S(N)(=O)=O)ccc21	none
O=C(N/N=C/C=C/c1ccccc1)c1cccs1	NF-kB expr up 3.5, STAT1 act 157 | STAT1 activ conf 165 | NFkB act STAT1ct 137 | STAT3 act STAT1c inactive
CCC(=O)Nc1cccc(NC(=S)NC(=O)c2cc3ccccc3o2)c1	STAT1 act 157, APP 5'UTR act 153 | STAT1 activ conf 235 | NFkB act STAT1ct inactive | STAT3 act STAT1c 111
Cc1ccccc1N(CC(=O)N1CCOCC1)S(C)(=O)=O	none
COCC(C)NC(=S)Nc1ccccc1[N+](=O)[O-] (stereo unspecified)	none
Cc1ccc2nc(-c3ccc(NC(=O)c4ccco4)cc3)[nH]c2c1	STAT1 act 160 | STAT1 activ conf 187 | NFkB act STAT1ct 136 | STAT3 act STAT1c inactive
O=C(Nc1ccc2c(c1)Cc1ccccc1-2)c1cccnc1	STAT1 act 151 | STAT1 activ conf 143 | NFkB act STAT1ct inactive | STAT3 act STAT1c inactive
CCOc1cc(N2CCOCC2)c(OCC)cc1NC(=O)CSc1ncn[nH]1	none
Cc1ccc2oc(-c3ccc(C)c(NC(=S)NC(=O)c4cccs4)c3)nc2c1	NF-kB expr up 3.4, STAT1 act 154, APP 5'UTR act 222 | STAT1 activ conf 145 | NFkB act STAT1ct inactive | STAT3 act STAT1c 132
CCOc1ccccc1NC(=S)NCCc1ccccc1	none
Cc1cnc(C(=O)Nc2ccc(C(C)C)cc2)cn1	NF-kB expr up 4.5, STAT1 act 159 | STAT1 activ conf 180 | NFkB act STAT1ct 136 | STAT3 act STAT1c inactive
CCNc1nc(NC(C)(C)C)nc(SCC(N)=O)n1	none
O=C(Nc1cccc([N+](=O)[O-])c1)c1cnccn1	none
CC(=NC1CC1)c1c(-c2ccccc2)[nH]n(-c2nc3ccccc3s2)c1=O	none
CCc1ccc(NC(=O)c2cnn(-c3ccccc3)c2C2CCNCC2)cc1	none
O=C(CCC(=O)c1ccc(F)cc1)Nc1cc(Cl)cc(Cl)c1	none
NC(N)=Nc1nc(C2COc3ccccc3O2)cs1 (stereo unspecified)	NF-kB expr up 5, STAT1 act 164, APP 5'UTR act 166 | STAT1 activ conf 202 | NFkB act STAT1ct inactive | STAT3 act STAT1c inactive
CC(C)c1ccc(N=C2NN=C(c3cccs3)CS2)cc1	STAT1 act 153, APP 5'UTR act 169 | STAT1 activ conf 195 | NFkB act STAT1ct inactive | STAT3 act STAT1c 111
COc1cc(CNC(C)c2ccccc2)cc(Cl)c1OCC(=O)Nc1ccccc1 (stereo unspecified)	none
Cn1c(CSCc2ccccc2)n[nH]c1=S	none
COc1ccc(/C=C/c2nc3ccccc3n2Cc2ccccc2OC)cc1	NF-kB expr up 5.6, STAT1 act 154, APP 5'UTR act 179 | STAT1 activ conf 166 | NFkB act STAT1ct inactive | STAT3 act STAT1c 113
O=C(O)C(O)C(O)c1nc2ccccc2[nH]1 (stereo unspecified)	none
Nc1ccc2oc(-c3ccccc3Cl)nc2c1	STAT1 act 151.4 | STAT1 activ conf 202.8 | NFkB act STAT1ct inactive | STAT3 act STAT1c inactive
O=C(Nc1scc(-c2ccccc2)c1C(=O)O)c1ccco1	none
O=C(/C=C/Nc1ccc(F)c(F)c1)c1cccs1	NF-kB expr up 9.8, STAT1 act 169, APP 5'UTR act 144 | STAT1 activ conf 229 | NFkB act STAT1ct inactive | STAT3 act STAT1c 132
